According to ChEMBL document CHEMBL3797028, “Novel S1P1 receptor agonists - Part 4: Alkylaminomethyl substituted aryl head groups” (Eur J Med Chem, 2016):
pEC50: −log10 of the molar value.

Tests used:
[1] = Ratio of total drug level in brain to plasma in Wistar rat at 10 mg/kg administered as single dose through oral gavage after 6 hrs; type: ADME, organism-based; conditions: read-out: BPR
Procedure, shortened: (§1)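 Male Wistar rats (n = 2 per timepoint) were dosed orally at 10 mg/kg. At 2, 6 and 24 h they were anaesthetised with 5% isoflurane and sacrificed, and blood was taken for plasma. The brain was perfused via the carotid with 10 mL 0.9% NaCl, removed, and homogenised in an equal volume of ice-cold 0.1 M Na-phosphate pH 7.4. Samples were assayed by LC-MS/MS against blank-brain calibration. Brain/plasma ratio was calculated from these values, reported as the mean of 2.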

[2] = system: Rattus norvegicus; test: Change in circulating lymphocyte count in Wistar rat at 3 mg/kg administered as single dose through oral gavage after 3 hrs relative to control; type: functional
Procedure, shortened: (§2)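 Male Wistar rats (RccHan:WIST; n = 6) were given a single oral gavage dose of compound in DMSO plus 7.5% succinylated gelatine (final 5% DMSO). Blood lymphocytes were counted just before dosing and at later timepoints. Percent change was calculated per animal relative to the pre-dose value and compared with a vehicle-treated group, reported as the mean. A ±15% change was treated as baseline, and a reduction of about 60% or more as maximal.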

[3] = system: Plasma; test: Plasma concentration in Wistar rat at 3 mg/kg administered as single dose through oral gavage after 72 hrs by LC-MS/MS analysis; type: ADME, organism-based; conditions: in vivo, BLD = below limit of detection
Procedure, shortened: (§3)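 Single oral gavage dose to male Wistar rats in DMSO/7.5% succinylated gelatine (final 5% DMSO). Blood was drawn into EDTA at the lymphocyte-count timepoints. Plasma was prepared at 3000 g for 10 min at 4 °C and analysed by LC-MS/MS after protein precipitation.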

[4] = system: Liver microsome; test: Unbound fraction corrected apparent intrinsic clearance in Wistar rat liver microsomes at 1 uM after 2.5 to 15 mins by LC-MS/MS analysis in presence of NADPH; type: ADME
Procedure, shortened: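 Apparent CLint was measured by microsomal substrate depletion: 1 uM start, 0.5 mg/mL rat liver microsomes, pH 7.4, 37 °C, NADPH-regenerating system, sampling 0–15 min, LC-MS/MS. It was then divided by the unbound microsomal fraction, which was determined by rapid equilibrium dialysis of 1 mg/mL microsomes for 6 h at 37 °C.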

[5] = system: Rattus norvegicus; test: Change in circulating lymphocyte count in Wistar rat at 10 mg/kg administered as single dose through oral gavage after 3 hrs relative to control; type: functional; procedure, shortened: as §2
[6] = Plasma concentration in Wistar rat at 3 mg/kg administered as single dose through oral gavage after 6 hrs by LC-MS/MS analysis; type: ADME, organism-based; procedure, shortened: as §3
[7] = system: Plasma; test: Plasma concentration in Wistar rat at 1 mg/kg administered as single dose through oral gavage after 72 hrs by LC-MS/MS analysis; type: ADME, organism-based; conditions: in vivo, BLD = below limit of detection; procedure, shortened: as §3
[8] = biological target: Sphingosine 1-phosphate receptor 2 (Homo sapiens, UniProt O95136); test: Agonist activity at S1PR2 (unknown origin)
Chain of Sphingosine 1-phosphate receptor 2 (O95136 whole entry): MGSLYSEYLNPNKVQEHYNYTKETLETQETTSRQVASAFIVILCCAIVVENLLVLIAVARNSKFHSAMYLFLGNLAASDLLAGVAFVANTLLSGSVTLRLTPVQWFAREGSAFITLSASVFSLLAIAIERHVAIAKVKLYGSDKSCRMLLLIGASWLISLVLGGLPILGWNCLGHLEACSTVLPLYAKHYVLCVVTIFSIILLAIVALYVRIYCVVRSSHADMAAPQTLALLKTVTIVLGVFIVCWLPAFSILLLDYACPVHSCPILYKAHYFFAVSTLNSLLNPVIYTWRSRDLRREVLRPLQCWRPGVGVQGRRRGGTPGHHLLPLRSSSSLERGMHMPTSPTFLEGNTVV

[9] = system: Rattus norvegicus; test: Change in circulating lymphocyte count in Wistar rat at 1 mg/kg administered as single dose through oral gavage after 6 hrs relative to control; type: functional; procedure, shortened: as §2
[10] = Plasma concentration in Wistar rat at 3 mg/kg administered as single dose through oral gavage after 24 hrs by LC-MS/MS analysis; type: ADME, organism-based; procedure, shortened: as §3
[11] = Fraction unbound in Wistar rat liver microsomes incubated for 6 hrs by LC-MS/MS based equilibrium dialysis method; type: ADME
Procedure, shortened: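 Rapid equilibrium dialysis was run on a shaker for 6 h at 37 °C. The donor side held rat plasma (pH 7.2–7.6) or 1 mg/mL rat liver microsomes in phosphate buffer pH 7.4. The receiver side held phosphate buffer pH 7.4. Both sides were measured by LC-MS/MS to give free fraction and recovery.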

[12] = Total brain concentration in Wistar rat at 10 mg/kg administered as single dose through oral gavage after 6 hrs by LC-MS/MS analysis; type: ADME, organism-based; conditions: read-out: Drug uptake; procedure, shortened: as §1
[13] = system: Rattus norvegicus; test: Change in circulating lymphocyte count in Wistar rat at 10 mg/kg administered as single dose through oral gavage after 6 hrs relative to control; type: functional; procedure, shortened: as §2
[14] = system: Rattus norvegicus; test: Change in circulating lymphocyte count in Wistar rat at 3 mg/kg administered as single dose through oral gavage after 24 hrs relative to control; type: functional; procedure, shortened: as §2
[15] = Total plasma concentration in Wistar rat at 10 mg/kg administered as single dose through oral gavage after 6 hrs by LC-MS/MS analysis; type: ADME, organism-based; procedure, shortened: as §1
[16] = Total brain concentration in Wistar rat at 10 mg/kg administered as single dose through oral gavage after 24 hrs by LC-MS/MS analysis; type: ADME, organism-based; conditions: read-out: Drug uptake; procedure, shortened: as §1
[17] = biological target: Sphingosine 1-phosphate receptor 5 (Homo sapiens, UniProt Q9H228); test: Agonist activity at S1PR5 (unknown origin)
Chain of Sphingosine 1-phosphate receptor 5 (Q9H228 whole entry): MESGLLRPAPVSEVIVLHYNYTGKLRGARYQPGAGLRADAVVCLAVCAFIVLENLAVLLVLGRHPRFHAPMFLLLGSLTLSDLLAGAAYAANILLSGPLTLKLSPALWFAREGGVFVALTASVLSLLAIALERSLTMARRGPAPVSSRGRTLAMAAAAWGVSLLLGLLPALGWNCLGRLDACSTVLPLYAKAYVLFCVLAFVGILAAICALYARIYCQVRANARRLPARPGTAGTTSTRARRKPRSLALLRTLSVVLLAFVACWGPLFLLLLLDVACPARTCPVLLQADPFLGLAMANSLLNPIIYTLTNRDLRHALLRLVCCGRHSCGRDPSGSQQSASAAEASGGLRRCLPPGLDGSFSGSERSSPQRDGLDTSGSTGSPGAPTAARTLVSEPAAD

[18] = system: Rattus norvegicus; test: Change in circulating lymphocyte count in Wistar rat at 10 mg/kg administered as single dose through oral gavage after 96 hrs relative to control; type: functional; procedure, shortened: as §2
[19] = Distribution coefficient, log D between 1-octonol and phosphate buffer at pH 7; type: physicochemical; conditions: 1-octanol/phosphate buffer
Procedure, shortened: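 Partition was between 1-octanol and phosphate buffer at pH 7.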

[20] = Plasma concentration in Wistar rat at 10 mg/kg administered as single dose through oral gavage after 24 hrs by LC-MS/MS analysis; type: ADME, organism-based; procedure, shortened: as §3
[21] = system: Rattus norvegicus; test: Change in circulating lymphocyte count in Wistar rat at 1 mg/kg administered as single dose through oral gavage after 3 hrs relative to control; type: functional; procedure, shortened: as §2
[22] = Ratio of total drug level in brain to plasma in Wistar rat at 10 mg/kg administered as single dose through oral gavage after 24 hrs; type: ADME, organism-based; conditions: read-out: BPR; procedure, shortened: as §1
[23] = Plasma concentration in Wistar rat at 3 mg/kg administered as single dose through oral gavage after 3 hrs by LC-MS/MS analysis; type: ADME, organism-based; procedure, shortened: as §3
[24] = Ratio of total drug level in brain to plasma in Wistar rat at 10 mg/kg administered as single dose through oral gavage after 2 hrs; type: ADME, organism-based; conditions: read-out: BPR; procedure, shortened: as §1
[25] = Plasma concentration in Wistar rat at 10 mg/kg administered as single dose through oral gavage after 96 hrs by LC-MS/MS analysis; type: ADME, organism-based; procedure, shortened: as §3

With `CCc1cc(-c2noc(-c3cc(C)c(CN(C)CC(C)C)s3)n2)cc(C)c1OC[C@@H](O)CNC(=O)CO` the Kp at 6 h [1] was 1.69, the Activity [2] was -59% and the Cp [3] was “BLD”. For the same compound, the CL free [4] was 14000 µL/min/mg, the Activity [5] was -69% and the concentration at 6 h [6] was 170 ng/mL. The Cp [7] was “BLD”, the pEC50 [8] was under 6.00 and the Activity [9] was -46%. For the same compound, the concentration at 24 h [10] was 25 ng/mL, the fraction unbound at 6 h [11] was 0.002 and the concentration at 6 h [12] was 1030 ng/g. The Activity [13] was -77%, the Activity [14] was -25% and the concentration at 6 h [15] was 622 ng/mL. It also gave a concentration at 24 h [16] of 776 ng/g, a pEC50 [17] of 6.12 and an Activity [18] of 4%. For the same compound, the logD [19] was over 4.1, the concentration at 24 h [20] was 92 ng/mL and the Activity [21] was -33%. It also gave a Kp at 24 h [22] of 11.5, a concentration at 3 h [23] of 210 ng/mL and a Kp at 2 h [24] of 0.64. It also gave a concentration at 96 h [25] of 0.5 ng/mL.
